According to ChEMBL document CHEMBL1123347, “Topical nonsteroidal antipsoriatic agents. 1. 1,2,3,4-Tetraoxygenated naphthalene derivatives” (J Med Chem, 1986):

Tests used:
[1] = Partition coefficient (logP); assay type: physicochemical; conditions: octanol/water
How it was run: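 Lipophilicity (log P) measured by 1-octanol-coated reversed-phase HPLC. The mobile phase is pH 7.4 PBS saturated with 1-octanol, run on RP-18 or C-18 packing. A second system is linked to the first through overlapping series. For the most lipophilic analogues that could not be detected, log P is calculated from Free-Wilson-derived substituent constants assuming additivity.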

[2] = test system: Mus musculus; experiment: Compound was tested for inhibition of arachidonic acid induced mouse ear edema at 2 mg of dose; assay type: functional
How it was run: (§1)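 Mouse ear edema induced by arachidonic acid (dissolved in acetone at 100 mg/mL). Test agent is applied topically in acetone, 2 mg/0.02 mL per total dose, 60 min before arachidonic acid. Ear edema is read 1 h later as the weight gain of an 8-mm-diameter ear plug. It is compared with acetone-only and arachidonic acid-only controls run in the same experiment. n = 8 per group; percent inhibition is reported as mean.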

[3] = Statistical significance, p values as compared to positive control by students t-test; assay type: ADME
How it was run: (§2)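 Same arachidonic acid ear-edema model: 2 mg total topical dose in acetone, given 60 min before arachidonic acid, with 8 animals per group. Edema is measured by ear plug weight 1 h after arachidonic acid. p values come from Student's t-test against the concurrent arachidonic acid positive control. Thresholds are given as + (≤0.05) and so on.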

[4] = test system: Mus musculus; experiment: Compound was tested for inhibition of arachidonic acid induced mouse ear edema at 2 mg of dose; I=Insoluble; assay type: functional, organism-based; how it was run: as §1
[5] = Statistical significance, p values as compared to positive control by students t-test; I=Insoluble; assay type: ADME; how it was run: as §2

COc1c(OC)c(OC(C)=O)c2cc(Cl)ccc2c1OC(C)=O [LONAPALENE]
logP [1]: 3.26 | Inhibition [2]: 54% | Significance [3]: <= 0.001

CC(C)(C)C(=O)Oc1c(Oc2ccccc2)c(Oc2ccccc2)c(OC(=O)C(C)(C)C)c2ccccc12
inhibition [4]: Insoluble | Significance [5]: Insoluble | logP [1]: 7.8

O=C(Oc1c(Oc2ccccc2)c(Oc2ccccc2)c(OC(=O)c2ccccc2)c2ccccc12)c1ccccc1
inhibition [4]: Insoluble | Significance [5]: Insoluble | logP [1]: 7.9

CC(=O)Oc1c(Oc2ccccc2)c(Oc2ccccc2)c(OC(C)=O)c2ccccc12
inhibition [4]: Insoluble | Significance [5]: Insoluble | logP [1]: 4.8
